This is an account of results in ChEMBL document CHEMBL1124493, “Synthesis and tumor uptake of 5-82Br- and 5-131I-labeled 5-halo-1-(2-fluoro-2-deoxy-beta-D-ribofuranosyl)uracils” (J Med Chem, 1989).

For the first test, the system named is Nucleic Acid. In words: Incorporation of compound into DNA of human and mammalian cells, by replacing thymidine. The format is functional.
For the compound `O=c1[nH]c(=O)n([C@H]2C[C@H](O)[C@@H](CO)O2)cc1Br` [BROXURIDINE], the Replacement stood at 43%.

The species named for another test is Mus musculus. The experiment in a line: Inhibition constant for influx competition with [6-3H]thymidine in mouse erythrocytes. The format is functional. In outline: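 Freshly harvested mouse erythrocytes were exposed to various concentrations of test nucleoside and [6-3H]thymidine, and zero-trans thymidine influx was measured. Extracellular [6-3H]thymidine was measured over time by liquid scintillation counting of aliquots. The Ki for competition at the nucleoside transporter was derived by previously described methods.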
With `O=c1[nH]c(=O)n([C@H]2C[C@H](O)[C@@H](CO)O2)cc1Br` [BROXURIDINE], the affinity corresponds to a Ki of 140 µM. Still for that read-out and setting: with `O=c1ccn([C@@H]2O[C@H](CO)[C@@H](O)[C@H]2F)c(=O)[nH]1` the figure was 120 µM; with `Cc1cn([C@H]2C[C@H](O)[C@@H](CO)O2)c(=O)[nH]c1=O` [DOXRIBTIMINE], 80 µM. The same measure, in the same setting: with `O=c1[nH]c(=O)n([C@H]2C[C@H](O)[C@@H](CO)O2)cc1I` [IDOXURIDINE] the figure was 210 µM; with `O=c1ccn([C@H]2C[C@H](O)[C@@H](CO)O2)c(=O)[nH]1` [DEOXYURIDINE], 130 µM.
